Source: ChEMBL document CHEMBL1121899, “Biological activities of photoaffinity labeling analogues of kinins and their irreversible effects on kinin receptors” (1981)
Where a SMILES comes first, the peptide text is derived from it.

How the values were obtained:
[1] = biological target: T1, B2 bradykinin receptor (Homo sapiens) (UniProt P30411); assay: In vitro 50 % Maximal response in jugular vein expressing B2 receptor; format: functional; settings: Oryctolagus cuniculus
T1 sequence (whole entry): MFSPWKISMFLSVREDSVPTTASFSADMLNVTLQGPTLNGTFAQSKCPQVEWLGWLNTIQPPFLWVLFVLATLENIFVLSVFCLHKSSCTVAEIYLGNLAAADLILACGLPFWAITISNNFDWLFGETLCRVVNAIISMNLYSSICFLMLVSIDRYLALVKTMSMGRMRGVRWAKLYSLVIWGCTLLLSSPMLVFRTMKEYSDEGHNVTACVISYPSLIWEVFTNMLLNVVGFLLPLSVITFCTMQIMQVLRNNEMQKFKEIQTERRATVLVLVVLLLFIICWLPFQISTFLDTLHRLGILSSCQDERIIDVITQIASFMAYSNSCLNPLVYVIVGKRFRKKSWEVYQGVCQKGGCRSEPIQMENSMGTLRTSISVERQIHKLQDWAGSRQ
Outline: (§1)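 Isolated rabbit jugular vein strips were equilibrated about 2 h with protease inhibitor SQ 14225 (100 ng/mL) under incandescent light, with no UV. pD₂ was taken as −log of the half-maximal concentration. Relative affinity is given as percent of BK. Specificity was checked by desensitization with BK or an analogue. Antagonists were given as pA₂ from the ID₅₀ that reduces a double agonist dose to a single-dose response.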

[2] = biological target: T1, B2 bradykinin receptor (Homo sapiens); assay: Percent agonistic activity in rabbit jugular vein expressing B2 receptor relative to bradykinin; format: functional; settings: Oryctolagus cuniculus; outline: as §1
[3] = species on record: Oryctolagus cuniculus; assay: The compound was tested in vitro (2.0 uM) on rabbit jugular vein for residual response in absence of ultraviolet light; format: functional
Outline: (§2)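 Jugular vein strips were treated exactly as in the photolabeling protocol (scavenger 100 µM (4'-amino)Phe plus analogue) but without light. Residual BK response was measured 60 min after the last treatment against reference tissues. Results were discarded if reference tissues lost over 25% sensitivity.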

[4] = biological target: T2, B1 bradykinin receptor (Homo sapiens) (UniProt P46663); assay: Intrinsic activity was determined; format: functional; settings: Oryctolagus cuniculus
T2 sequence (whole entry): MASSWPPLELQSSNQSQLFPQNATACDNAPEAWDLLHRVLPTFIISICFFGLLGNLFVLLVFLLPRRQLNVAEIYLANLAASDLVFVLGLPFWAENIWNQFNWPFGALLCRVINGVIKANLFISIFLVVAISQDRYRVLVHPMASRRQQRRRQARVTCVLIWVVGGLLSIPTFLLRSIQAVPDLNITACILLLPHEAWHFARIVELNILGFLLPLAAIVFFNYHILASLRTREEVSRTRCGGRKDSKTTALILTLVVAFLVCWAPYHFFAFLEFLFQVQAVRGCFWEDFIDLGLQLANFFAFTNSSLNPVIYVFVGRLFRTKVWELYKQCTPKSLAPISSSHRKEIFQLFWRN

[5] = species on record: Oryctolagus cuniculus; assay: The compound was tested in vitro (0.1 uM) on rabbit aorta for residual response in presence of ultraviolet light; format: functional; settings: in the assay text read “rabbit jugular vein” for “rabbit aorta”
Outline: (§3)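 Aorta strips in cycloheximide were challenged twice with [des-Arg⁹]BK and checked with 3 µM noradrenaline and 0.2 µM [Sar¹]angiotensin II. They were then incubated with 100 µM (4'-amino)Phe plus the photolabel and irradiated 10 min around 365 nm (18 mW/cm²). This was done once or twice. Residual [des-Arg⁹]BK response at 60 min was expressed as percent of reference tissues.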

[6] = species on record: Oryctolagus cuniculus; assay: Competitive protection towards rabbit jugular vein in the presence of light; format: functional
Outline: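 Rabbit jugular vein strips (B2), with SQ 14225 100 ng/mL present after about 2 h equilibration. 5 µM BK added before the photolabel, scavenger (4'-amino)Phe 100 µM, and 10 min irradiation around 365 nm (18 mW/cm²). Residual BK response read 60 min after treatment, relative to reference tissues.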

[7] = species on record: Oryctolagus cuniculus; assay: The compound was tested in vitro (1.0 uM) on rabbit jugular vein for residual response in presence of ultraviolet light; format: functional
Outline: (§4)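 Jugular vein strips were challenged twice with BK and checked with 1 µM [Nle¹¹]substance P and 7 µM histamine. They were then incubated with 100 µM (4'-amino)Phe plus the photolabel and irradiated 10 min around 365 nm (18 mW/cm²) at maximal contraction or after 5 min. This was done once or twice. BK response at 60 min was expressed as percent of reference tissues, rechecked every 45 min.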

[8] = species on record: Oryctolagus cuniculus; assay: The compound was tested in vitro on rabbit aorta for residual response in absence of ultraviolet light; format: functional
Outline: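 Aorta strips were treated as in the photolabeling protocol but without light, or with light alone. Residual [des-Arg⁹]BK response was measured 60 min later against reference tissues. Darkroom testing was done in triplicate for the visible-light-absorbing analogue.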

[9] = species on record: Oryctolagus cuniculus; assay: In vitro 50 % Maximal response in rabbit aorta expressing B1 receptor; format: functional; settings: read-out: ED50 (the source's name)
[10] = tested on: B2 bradykinin receptor (Oryctolagus cuniculus); assay: Relative affinity against B2 receptor relative to bradykinin
[11] = tested on: B2 bradykinin receptor (Oryctolagus cuniculus); assay: Agonistic activity (pD2) in rabbit jugular vein expressing B2 receptor relative to bradykinin
[12] = species on record: Oryctolagus cuniculus; assay: The compound was tested in vitro (3 uM) on rabbit jugular vein for residual response in absence of ultraviolet light; format: functional; outline: as §2
[13] = species on record: Oryctolagus cuniculus; assay: Competitive protection towards rabbit aorta in the presence of light; format: functional
Outline: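 Rabbit aorta strips (B1), with cycloheximide 10 µg/mL present after 3 h equilibration. Tissue pretreated with 50 µM [Leu⁸,des-Arg⁹]BK before the photolabel, scavenger (4'-amino)Phe 100 µM, and 10 min irradiation around 365 nm (18 mW/cm²). Residual [des-Arg⁹]BK response read 60 min after treatment, relative to reference tissues.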

[14] = species on record: Oryctolagus cuniculus; assay: The compound was tested in vitro on rabbit aorta for residual response in presence of ultraviolet light; format: functional; outline: as §3
[15] = species on record: Oryctolagus cuniculus; assay: The compound was tested in vitro (0.2 uM) on rabbit jugular vein for residual response in presence of ultraviolet light; format: functional; outline: as §4
[16] = species on record: Oryctolagus cuniculus; assay: The compound was tested in vitro (0.1 uM) on rabbit jugular vein for residual response in presence of ultraviolet light; format: functional; outline: as §4
[17] = tested on: B2 bradykinin receptor (Oryctolagus cuniculus); assay: In vitro 50 % Maximal response in jugular vein expressing B2 receptor
[18] = species on record: Oryctolagus cuniculus; assay: The compound was tested (0.5 micro M) in vitro on rabbit jugular vein for residual response in presence of ultraviolet light; format: functional; outline: as §4
[19] = tested on: B2 bradykinin receptor (Oryctolagus cuniculus); assay: In vitro 50 % Maximal response in rabbit jugular vein expressing B2 receptor

Compound: N#[N+]c1ccc(C[C@H](NC(=O)[C@@H]2CCCN2C(=O)[C@H](CO)NC(=O)[C@H](Cc2ccccc2)NC(=O)CNC(=O)[C@@H]2CCCN2C(=O)[C@@H]2CCCN2C(=O)[C@@H](N)CCCN=C(N)N)C(=O)N[C@@H](CCCN=C(N)N)C(=O)O)cc1 (HELM PEPTIDE1{R.P.P.G.F.S.P.[N#[N+]c1ccc(C[C@H](N[*:1])C(=O)[*:2])cc1].R}$$$$V2.0)
- ED50 [1]: 25 nM
- Relative affinity [2]: 9%
- Response [3]: 94%
- Alpha E [4]: 1

Compound: H-RPPGFSPFR-OH [BRADYKININ]
- ED50 [1]: 1.65 nM
- Relative affinity [2]: 100%
- Response [5]: 92%
- Alpha E [4]: 1

Compound: [N-]=[N+]=Nc1ccc(C[C@H](NC(=O)CNC(=O)[C@@H]2CCCN2C(=O)[C@@H]2CCCN2C(=O)[C@@H](N)CCCNC(=N)N)C(=O)N[C@@H](CO)C(=O)N2CCC[C@H]2C(=O)N[C@@H](Cc2ccccc2)C(=O)N[C@@H](CCCNC(=N)N)C(=O)O)cc1 (HELM PEPTIDE1{R.P.P.G.[[N-]=[N+]=Nc1ccc(C[C@H](N[*:1])C(=O)[*:2])cc1].S.P.F.R}$$$$V2.0)
- Competitive protection [6]: 91
- Response [7]: 44%
- ED50 [1]: 10 nM
- Relative affinity [2]: 17%
- Alpha E [4]: 1

Compound: N#[N+]c1ccc(C[C@H](NC(=O)[C@@H]2CCCN2C(=O)[C@H](CO)NC(=O)[C@H](Cc2ccccc2)NC(=O)CNC(=O)[C@@H]2CCCN2C(=O)[C@@H]2CCCN2C(=O)[C@@H](N)CCCN=C(N)N)C(=O)O)cc1
- Response [8]: 95%
- EC50 [9]: 0.824 µM
- Alpha E [4]: 1

Compound: N#[N+]c1ccc(C[C@H](NC(=O)CNC(=O)[C@@H]2CCCN2C(=O)[C@@H]2CCCN2C(=O)[C@@H](N)CCCN=C(N)N)C(=O)N[C@@H](CO)C(=O)N2CCC[C@H]2C(=O)N[C@@H](Cc2ccccc2)C(=O)N[C@@H](CCCN=C(N)N)C(=O)O)cc1 (HELM PEPTIDE1{R.P.P.G.[N#[N+]c1ccc(C[C@H](N[*:1])C(=O)[*:2])cc1].S.P.F.R}$$$$V2.0)
- Relative affinity [10]: 9%
- pD [11]: 7.73 M
- ED50 [1]: 25 nM
- Response [12]: 92%
- Alpha E [4]: 1

Compound: [N-]=[N+]=Nc1ccc(C[C@H](NC(=O)[C@@H]2CCCN2C(=O)[C@H](CO)NC(=O)[C@H](Cc2ccccc2)NC(=O)CNC(=O)[C@@H]2CCCN2C(=O)[C@@H]2CCCN2C(=O)[C@@H](N)CCCN=C(N)N)C(=O)O)cc1
- Competitive protection [13]: 95
- EC50 [9]: 8.56 µM
- Response [14]: 37%
- Alpha E [4]: 0

Compound: [N-]=[N+]=Nc1ccc(C[C@H](NC(=O)[C@@H]2CCCN2C(=O)[C@H](CO)NC(=O)[C@H](Cc2ccccc2)NC(=O)CNC(=O)[C@@H]2CCCN2C(=O)[C@@H]2CCCN2C(=O)[C@@H](N)CCCN=C(N)N)C(=O)N[C@@H](CCCN=C(N)N)C(=O)O)cc1 (HELM PEPTIDE1{R.P.P.G.F.S.P.[[N-]=[N+]=Nc1ccc(C[C@H](N[*:1])C(=O)[*:2])cc1].R}$$$$V2.0)
- ED50 [1]: 7 nM
- Response [15]: 85%
- Relative affinity [2]: 23%
- Alpha E [4]: 1

Compound: NC(N)=NCCC[C@H](NC(=O)[C@H](Cc1ccc([N+](=O)[O-])cc1)NC(=O)[C@@H]1CCCN1C(=O)[C@H](CO)NC(=O)[C@H](Cc1ccccc1)NC(=O)CNC(=O)[C@@H]1CCCN1C(=O)[C@@H]1CCCN1C(=O)[C@@H](N)CCCN=C(N)N)C(=O)O (HELM PEPTIDE1{R.P.P.G.F.S.P.[O=C([C@H](Cc1ccc([N+](=O)[O-])cc1)N[*:1])[*:2]].R}$$$$V2.0)
- Response [16]: 91%
- ED50 [1]: 6.6 nM
- Relative affinity [2]: 25%
- Alpha E [4]: 1

Compound: NC(N)=NCCC[C@H](NC(=O)[C@H](Cc1ccccc1)NC(=O)[C@@H]1CCCN1C(=O)[C@H](CO)NC(=O)[C@H](Cc1ccc([N+](=O)[O-])cc1)NC(=O)CNC(=O)[C@@H]1CCCN1C(=O)[C@@H]1CCCN1C(=O)[C@@H](N)CCCN=C(N)N)C(=O)O (HELM PEPTIDE1{R.P.P.G.[O=C([C@H](Cc1ccc([N+](=O)[O-])cc1)N[*:1])[*:2]].S.P.F.R}$$$$V2.0)
- ED50 [17]: 24 nM
- Response [18]: 88%
- pD [19]: 7.62 M
- Relative affinity [2]: 7%
- Alpha E [4]: 1
